The text below walks through data of publication PMC4846470 (Psychopharmacology, 2016).

Data set [1] addresses human recombinant CB1 receptors (Homo sapiens, UniProt P21554). Put plainly: Radioligand binding to human recombinant CB1 receptors in CHO cell membranes.
Data set [2] has as its target human CB1 cannabinoid receptors (Homo sapiens, UniProt P21554). Put plainly: Gi agonist effect: cAMP functional assay in CHO cells expressing CB1. Conditions: for Emax: CHO, read-out: Maximum Effect (%). Type of data set: cell-based.
Data set [3] relates to Male ND4 Swiss–Webster mice. Put plainly: Locomotor activity. The note with it: for Time of peak (maximal) locomotor depression after injection: active doses. Format: in vivo.
For the next data set, the system named is Male Sprague-Dawley rats. Nature of the data set: Drug discrimination in rats trained to discriminate Δ^9-THC. The note with it: for Effect on rate of responding: cannabinoids at doses which substituted; for Substitution for the discriminative stimulus effects of Δ^9-THC: full substitution defined as ≥80% drug-appropriate responding. Format: in vivo. An outline of the steps:
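Vehicle: ethanol/Cremophor EL/0.9% saline 1:1:18. In tests both levers paid and data ran to first reinforcer or 20 min. Six rats per compound got all doses. Pretreatment was at locomotor peak-depression time. Rate was responses/time to first reinforcer.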

Usually Ki stands for the dissociation constant of the complex between target and ligand, obtained from inhibition or displacement. Usually EC50 stands for the concentration at which the effect is half-maximal. A high value points to weaker potency.

Entries after “also recorded” stand apart in the source; their conditions may differ. Bounds are passed on as bounds.

Sequence of human recombinant CB1 receptors (P21554 whole entry): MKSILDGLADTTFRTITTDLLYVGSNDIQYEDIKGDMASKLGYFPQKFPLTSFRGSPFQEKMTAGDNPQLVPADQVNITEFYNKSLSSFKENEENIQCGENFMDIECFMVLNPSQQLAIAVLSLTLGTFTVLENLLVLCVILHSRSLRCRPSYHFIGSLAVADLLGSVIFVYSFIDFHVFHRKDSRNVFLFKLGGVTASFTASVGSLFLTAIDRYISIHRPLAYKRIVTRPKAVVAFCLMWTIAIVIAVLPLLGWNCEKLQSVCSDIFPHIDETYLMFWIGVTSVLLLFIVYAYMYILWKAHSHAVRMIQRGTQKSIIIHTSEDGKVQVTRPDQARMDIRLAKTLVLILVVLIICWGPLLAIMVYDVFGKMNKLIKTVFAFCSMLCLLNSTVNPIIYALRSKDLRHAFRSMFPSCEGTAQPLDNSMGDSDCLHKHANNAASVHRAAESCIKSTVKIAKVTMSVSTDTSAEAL
Sequence of human CB1 cannabinoid receptors (P21554 whole entry): as above

`CCCCCn1cc(C(=O)NC(C(N)=O)C(C)(C)C)c2ccccc21` (stereo not drawn) [ADBICA, N-(1-amino-3,3-dimethyl-1-oxobutan-2-yl)-1-pentyl-1H-indole-3-carboxamide]: in data set [1], the Ki stood at 1.3 nM. For the same compound, in data set [2], the EC50 is 0.38 nM and the Emax was found to be 97.4%. Also, the “Time of peak (maximal) locomotor depression after injection” value (from here on “Time of peak”) in data set [3] (mice, i.p.) is not above 20 min.
As for `CNC(C)Cc1ccc2c(c1)OCO2` (stereo not drawn) [MDMA, 3,4-Methylenedioxy-methamphetamine], the “Maximum THC-appropriate responding” value in the data set on Male Sprague-Dawley rats (THC-trained rats, following 1.5 mg/kg, negative control) stood at 11%. Also, in the data set with Male Sprague-Dawley rats (THC-trained rats), the “Effect on rate of responding” value is on record as “dose-dependently depressed rate of responding” and the “Substitution for the discriminative stimulus effects of Δ^9-THC” value is reported as “did not substitute; also recorded: failed to substitute”. For the same compound, the “Rats that failed to complete the first fixed ratio” value with Male Sprague-Dawley rats (following 3 mg/kg, n=9) is reported as 6 of 9.
Turning to `O=C(c1cccc2ccccc12)c1nn(CCCCCF)c2ccccc12` [THJ-2201, (1-(5-fluoropentyl)-1H-indazol-3-yl)(naphthalen-1-yl)methanone], in data set [2], it took 0.64 nM to reach a half-maximal effect (EC50) and the Emax came to 96.6%.
Take `CCCCCn1cc(C(=O)c2ccc(CC)c3ccccc23)c2ccccc21` [JWH-210, (4-ethyl-1-naphthalenyl)(1-pentyl-1H-indol-3-yl)-methanone]: in data set [1], the Ki is 1.01 nM. In data set [2], the EC50 worked out at 111 nM and the Emax is 98.2%. For the same compound, the “Mice with tremors upon handling” value in data set [3] (8 h following 10 mg/kg i.p.) is listed as 6 of 8. For the same compound, in the data set on Male Sprague-Dawley rats (THC-trained rats), the “Effect on rate of responding” value is reported as “modest depression of rate of responding”.
As for `CCCCCn1cc(C(=O)c2ccc(OC)cc2)c2ccccc21` [RCS-4, (4-methoxyphenyl)(1-pentyl-1H-indol-3-yl)methanone], the Ki in data set [1] is 22.5 nM. In data set [2], the concentration for a half-maximal effect (EC50) came out at 20 nM and the Emax turned out to be 101%. Further, in the data set with Male Sprague-Dawley rats (THC-trained rats), the “Effect on rate of responding” value is “modest depression of rate of responding” and the “Substitution for the discriminative stimulus effects of Δ^9-THC” value is on record as “full substitution”.
Turning to `CCCCCn1nc(C(=O)NC(C(N)=O)C(C)(C)C)c2ccccc21` (stereo not drawn) [ADB-PINACA, N-[1-(aminocarbonyl)-2,2-dimethylpropyl]-1-pentyl-1H-indazole-3-carboxamide], the Ki in data set [1] turned out to be 0.59 nM. Further, in data set [2], the half-maximal effective concentration (EC50) is 0.024 nM and the Emax worked out at 99.6%. In data set [3] (mice, i.p.), the “Time of peak” value is 20 min.
Turning to `CCCCCn1cc(C(=O)c2ccc(C)c3ccccc23)c2ccccc21` [JWH-122, (4-methyl-1-naphthalenyl)(1-pentyl-1H-indol-3-yl)-methanone], the Ki in data set [1] was found to be 3.35 nM. Further, in data set [2], the EC50 amounted to 2.8 nM and the Emax amounted to 102%.
As to `CCCCCc1cc(O)c2c(c1)OC(C)(C)[C@@H]1CCC(C)=C[C@@H]21` [Δ^9-THC, Δ^9-Tetrahydrocannabinol, reference compound], the “Time of peak” value in data set [3] (mice, i.p.) was 30 to 60 min. For the same compound, the “ED50 Locomotor Activity (locomotor depressant effects)” value in data set [3] (mice, i.p., dose producing 1/2 maximal depression, mean with 95% confidence interval) is 12.99 (2.51 to 67.21) mg/kg. The “ED50 Drug Discrimination (discriminative stimulus effects)” value with Male Sprague-Dawley rats (THC-trained rats, i.p., mean with 95% confidence interval) is reported as 1.15 (0.21 to 6.27) mg/kg.
